# In ChEMBL document CHEMBL2384998, “Modular, efficient synthesis of asymmetrically substituted piperazine scaffolds as potent calcium channel blockers” (Bioorg Med Chem Lett, 2013):
# How the values were obtained:
# [1] = target: Voltage-dependent L-type calcium channel subunit alpha-1C (Rattus norvegicus, UniProt P22002); assay: Inhibition of rat cardiac Cav1.2 L-type channel expressed in HEK cells after 20 mins by FLIPR assay; type: cell-based, HEK293
# Procedure, shortened: (§1)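 Fluorescence Ca²⁺ influx read by FLIPR with the Ca²⁺ indicator dye Fluo-4. Each compound was tested as an 8-point concentration-response profile spanning 0.003–10 μM, giving IC50. Membrane potential and channel state were set by changing the external potassium ion concentration.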
# [2] = target: Voltage-dependent N-type calcium channel subunit alpha-1B (Rattus norvegicus, UniProt Q02294); assay: Inhibition of rat brain Cav2.2 N-type channel expressed in HEK cells after 20 mins by FLIPR assay; type: cell-based, HEK293; procedure, shortened: as §1
# Chain of Voltage-dependent N-type calcium channel subunit alpha-1B (Q02294 whole entry): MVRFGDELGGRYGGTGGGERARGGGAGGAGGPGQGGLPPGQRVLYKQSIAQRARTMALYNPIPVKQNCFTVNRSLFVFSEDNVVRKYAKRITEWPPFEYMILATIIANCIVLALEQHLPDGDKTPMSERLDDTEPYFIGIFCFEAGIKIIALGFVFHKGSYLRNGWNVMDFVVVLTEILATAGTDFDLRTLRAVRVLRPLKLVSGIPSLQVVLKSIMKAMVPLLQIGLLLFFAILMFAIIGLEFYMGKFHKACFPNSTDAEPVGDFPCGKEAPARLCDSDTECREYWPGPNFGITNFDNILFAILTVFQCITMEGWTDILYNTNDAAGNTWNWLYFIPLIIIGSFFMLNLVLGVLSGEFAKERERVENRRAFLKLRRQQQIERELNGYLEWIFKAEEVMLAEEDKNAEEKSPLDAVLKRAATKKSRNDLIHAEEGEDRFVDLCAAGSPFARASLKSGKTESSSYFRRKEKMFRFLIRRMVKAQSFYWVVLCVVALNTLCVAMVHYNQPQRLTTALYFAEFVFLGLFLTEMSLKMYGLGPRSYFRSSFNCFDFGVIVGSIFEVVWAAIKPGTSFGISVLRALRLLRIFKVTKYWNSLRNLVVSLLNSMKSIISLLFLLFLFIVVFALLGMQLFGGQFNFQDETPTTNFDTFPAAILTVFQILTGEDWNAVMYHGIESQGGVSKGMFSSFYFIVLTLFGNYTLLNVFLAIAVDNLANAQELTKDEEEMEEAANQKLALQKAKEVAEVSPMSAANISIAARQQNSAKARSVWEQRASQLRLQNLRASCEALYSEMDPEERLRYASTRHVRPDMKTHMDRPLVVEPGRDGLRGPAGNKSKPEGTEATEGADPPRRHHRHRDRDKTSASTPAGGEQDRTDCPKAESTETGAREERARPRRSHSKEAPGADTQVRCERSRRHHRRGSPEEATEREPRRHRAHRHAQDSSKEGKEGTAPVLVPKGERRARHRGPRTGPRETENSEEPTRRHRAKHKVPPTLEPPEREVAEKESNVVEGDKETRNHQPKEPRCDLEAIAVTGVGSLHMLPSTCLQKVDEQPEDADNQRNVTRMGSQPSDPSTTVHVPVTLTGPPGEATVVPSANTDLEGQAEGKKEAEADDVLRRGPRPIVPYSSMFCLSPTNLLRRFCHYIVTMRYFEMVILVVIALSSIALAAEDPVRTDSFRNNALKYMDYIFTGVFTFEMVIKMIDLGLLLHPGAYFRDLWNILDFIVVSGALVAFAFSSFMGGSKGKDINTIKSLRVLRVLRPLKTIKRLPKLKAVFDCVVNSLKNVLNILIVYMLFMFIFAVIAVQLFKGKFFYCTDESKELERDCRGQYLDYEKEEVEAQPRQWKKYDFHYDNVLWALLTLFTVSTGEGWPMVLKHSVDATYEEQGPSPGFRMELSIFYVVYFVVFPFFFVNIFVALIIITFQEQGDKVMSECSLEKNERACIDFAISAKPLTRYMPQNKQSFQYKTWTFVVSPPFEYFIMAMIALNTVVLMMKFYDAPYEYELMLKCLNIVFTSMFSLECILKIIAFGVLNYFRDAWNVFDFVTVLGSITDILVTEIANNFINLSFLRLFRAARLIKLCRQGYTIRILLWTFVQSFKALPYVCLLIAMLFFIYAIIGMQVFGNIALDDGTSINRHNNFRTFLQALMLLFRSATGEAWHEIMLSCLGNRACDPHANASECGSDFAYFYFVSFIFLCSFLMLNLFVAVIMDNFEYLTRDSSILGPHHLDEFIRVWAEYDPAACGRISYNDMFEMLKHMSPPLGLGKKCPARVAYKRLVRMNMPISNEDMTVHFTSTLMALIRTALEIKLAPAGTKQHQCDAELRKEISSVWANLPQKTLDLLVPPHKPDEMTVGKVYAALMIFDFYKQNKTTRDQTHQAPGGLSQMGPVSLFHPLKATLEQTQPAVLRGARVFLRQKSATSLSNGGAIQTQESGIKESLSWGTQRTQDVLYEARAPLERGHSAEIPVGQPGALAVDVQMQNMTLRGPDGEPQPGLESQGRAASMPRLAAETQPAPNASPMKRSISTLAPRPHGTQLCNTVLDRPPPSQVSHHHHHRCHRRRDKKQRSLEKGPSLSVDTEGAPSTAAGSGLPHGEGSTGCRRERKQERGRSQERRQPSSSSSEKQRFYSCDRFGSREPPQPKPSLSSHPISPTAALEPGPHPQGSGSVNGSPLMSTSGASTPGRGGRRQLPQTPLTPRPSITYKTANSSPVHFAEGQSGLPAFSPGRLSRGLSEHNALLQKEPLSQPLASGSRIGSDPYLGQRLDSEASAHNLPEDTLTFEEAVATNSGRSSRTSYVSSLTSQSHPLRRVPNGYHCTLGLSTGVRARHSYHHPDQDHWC
# Rattus norvegicus = organism: Rattus norvegicus; assay: Selectivity ratio of IC50 for rat cardiac Cav1.2 L-type channel to IC50 for rat brain Cav2.2 N-type channel
# Chain of Voltage-dependent L-type calcium channel subunit alpha-1C (P22002 whole entry): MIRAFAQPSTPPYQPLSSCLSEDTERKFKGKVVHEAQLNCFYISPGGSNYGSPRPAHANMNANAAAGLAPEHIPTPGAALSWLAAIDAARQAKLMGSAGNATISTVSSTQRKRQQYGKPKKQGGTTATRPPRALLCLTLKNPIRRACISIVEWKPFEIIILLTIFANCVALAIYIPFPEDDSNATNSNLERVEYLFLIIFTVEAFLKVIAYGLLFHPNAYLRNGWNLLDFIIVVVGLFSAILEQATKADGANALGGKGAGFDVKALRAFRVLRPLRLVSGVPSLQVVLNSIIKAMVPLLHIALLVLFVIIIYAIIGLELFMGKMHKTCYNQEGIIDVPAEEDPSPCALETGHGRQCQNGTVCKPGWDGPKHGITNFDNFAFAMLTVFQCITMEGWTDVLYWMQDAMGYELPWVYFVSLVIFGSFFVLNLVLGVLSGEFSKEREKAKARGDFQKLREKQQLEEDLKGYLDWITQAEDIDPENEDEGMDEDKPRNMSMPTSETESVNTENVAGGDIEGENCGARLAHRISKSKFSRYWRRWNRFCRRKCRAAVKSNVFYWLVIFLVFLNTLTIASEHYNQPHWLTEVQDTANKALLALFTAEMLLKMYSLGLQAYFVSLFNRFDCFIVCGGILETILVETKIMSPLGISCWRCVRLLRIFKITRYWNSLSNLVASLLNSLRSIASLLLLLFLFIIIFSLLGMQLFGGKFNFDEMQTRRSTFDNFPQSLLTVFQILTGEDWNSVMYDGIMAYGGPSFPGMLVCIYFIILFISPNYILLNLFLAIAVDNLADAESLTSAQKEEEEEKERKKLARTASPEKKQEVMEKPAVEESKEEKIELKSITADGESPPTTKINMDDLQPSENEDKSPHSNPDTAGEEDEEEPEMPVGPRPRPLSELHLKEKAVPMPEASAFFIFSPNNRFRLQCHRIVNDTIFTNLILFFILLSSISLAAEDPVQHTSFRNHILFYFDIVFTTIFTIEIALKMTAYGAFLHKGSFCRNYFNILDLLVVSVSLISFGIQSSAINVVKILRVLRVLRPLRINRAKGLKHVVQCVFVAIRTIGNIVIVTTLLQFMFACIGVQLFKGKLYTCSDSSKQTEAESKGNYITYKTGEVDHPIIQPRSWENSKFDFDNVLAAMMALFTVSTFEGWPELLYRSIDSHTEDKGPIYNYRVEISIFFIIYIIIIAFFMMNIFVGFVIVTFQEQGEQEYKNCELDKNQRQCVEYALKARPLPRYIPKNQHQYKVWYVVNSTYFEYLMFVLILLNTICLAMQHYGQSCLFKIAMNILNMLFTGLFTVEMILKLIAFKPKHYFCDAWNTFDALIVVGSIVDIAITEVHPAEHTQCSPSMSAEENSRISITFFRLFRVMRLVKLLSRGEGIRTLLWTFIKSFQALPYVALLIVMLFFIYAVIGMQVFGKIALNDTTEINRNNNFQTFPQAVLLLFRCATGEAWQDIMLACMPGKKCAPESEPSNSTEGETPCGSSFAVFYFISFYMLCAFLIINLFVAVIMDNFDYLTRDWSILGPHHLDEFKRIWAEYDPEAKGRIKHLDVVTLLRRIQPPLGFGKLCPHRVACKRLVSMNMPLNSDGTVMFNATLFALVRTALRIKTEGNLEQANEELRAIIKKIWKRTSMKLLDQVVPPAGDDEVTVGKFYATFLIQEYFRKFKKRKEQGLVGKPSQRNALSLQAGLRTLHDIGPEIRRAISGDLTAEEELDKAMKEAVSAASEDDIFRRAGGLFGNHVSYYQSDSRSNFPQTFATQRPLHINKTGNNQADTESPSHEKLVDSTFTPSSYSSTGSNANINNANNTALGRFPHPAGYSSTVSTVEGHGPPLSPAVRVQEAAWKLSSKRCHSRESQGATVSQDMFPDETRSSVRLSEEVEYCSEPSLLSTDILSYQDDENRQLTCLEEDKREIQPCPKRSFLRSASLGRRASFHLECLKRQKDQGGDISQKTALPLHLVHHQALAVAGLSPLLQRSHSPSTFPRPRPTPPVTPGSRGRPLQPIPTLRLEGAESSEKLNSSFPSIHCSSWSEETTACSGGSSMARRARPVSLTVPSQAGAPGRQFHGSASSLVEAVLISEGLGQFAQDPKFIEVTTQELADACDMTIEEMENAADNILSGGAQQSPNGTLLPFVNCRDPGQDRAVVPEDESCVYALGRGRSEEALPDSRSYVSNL
SMILES,IC50 [1] [µM],IC50 [2] [µM],Ratio IC50 (Rattus norvegicus)
C[C@@H]1CN(C(c2ccccc2)c2ccccc2)[C@H](Cc2ccccc2)CN1,1.78,4.34,0.4
C[C@@H]1CN(Cc2ccccc2)[C@H](CCCCO)CN1 (relative stereo),10,9.6,–
C[C@@H]1CN(Cc2ccccc2)[C@H](CCCCO[Si](C)(C)C(C)(C)C)CN1 (relative stereo),3.34,4.85,0.7
C[C@@H]1CN(Cc2ccccc2)[C@H](Cc2ccccc2)CN1S(=O)(=O)c1ccc(C(F)(F)F)cc1 (relative stereo),10,10,1
C[C@@H]1CN(C(c2ccccc2)c2ccccc2)[C@H](CCCO[Si](C)(C)C(C)(C)C)CN1 (relative stereo),6.8,10,0.7
C[C@@H]1CN(C(c2ccccc2)c2ccccc2)[C@H](CCCCO[Si](C)(C)C(C)(C)C)CN1S(=O)(=O)c1ccc(C(F)(F)F)cc1 (relative stereo),10,10,1
Cc1ccc(S(=O)(=O)N2C[C@@H](CCCO[Si](C)(C)C(C)(C)C)N(C(c3ccccc3)c3ccccc3)C[C@H]2C)cc1 (relative stereo),5.1,2.6,2
C[C@@H]1CN(C(c2ccccc2)c2ccccc2)[C@H](CCCCO)CN1 (relative stereo),5.4,0.85,6
CCCCC[C@@H]1CN[C@H](C)CN1C(c1ccccc1)c1ccccc1 (relative stereo),1.78,2.4,0.7
C[C@@H]1CN(Cc2ccc(F)cc2)[C@H](Cc2ccccc2)CN1C(=O)C(c1ccccc1)c1ccccc1 (relative stereo),–,10,–
Cc1ccc(S(=O)(=O)N2C[C@@H](CCCCO[Si](C)(C)C(C)(C)C)N(C(c3ccccc3)c3ccccc3)C[C@H]2C)cc1 (relative stereo),8.2,4.7,1.7
C[C@@H]1CN(C(c2ccccc2)c2ccccc2)[C@H](CCCCO[Si](C)(C)C(C)(C)C)CN1 (relative stereo),1.53,1.07,1.4
C[C@@H]1CN(Cc2ccc(F)cc2)[C@H](Cc2ccccc2)CN1S(=O)(=O)c1ccc(C(F)(F)F)cc1 (relative stereo),10,10,1
C[C@@H]1CN(Cc2ccccc2)[C@H](Cc2ccccc2)CN1 (relative stereo),10,10,1
CCCCCCCCC[C@@H]1CN[C@H](C)CN1Cc1ccccc1 (relative stereo),5.6,10,0.6
C[C@@H]1CN(Cc2ccc(F)cc2)[C@H](Cc2ccccc2)CN1 (relative stereo),10,8.37,1.2
CCCCC[C@@H]1CN[C@H](C)CN1Cc1ccccc1 (relative stereo),9.23,9.84,0.9
